Assay results reported in ChEMBL document CHEMBL1144084, “Semisynthesis and cytotoxicity of styryl-lactone derivatives” (J Nat Prod, 1999).
In brackets after ≈: the same amount, converted by molar mass. Activity calls are given as the source filed them. No cut-off for these calls is given here.

Columns and labels:
L1210 [1] = test: Cell cycle arrest in mouse L1210 cells by accumulation at G2M phase after 21 hrs relative to control; assay type: functional
Procedure, shortened: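 L-1210 cells incubated 21 h at 37 °C with various drug concentrations, fixed in 70% EtOH (v/v), washed, then stained 30 min at 20 °C in PBS with 100 µg/mL RNAse and 25 µg/mL propidium iodide. Value is percentage of cells accumulated in G2 + M phase after 21 h versus untreated control.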

L1210 [2] = test: Cytotoxicity against mouse L1210 cells after 48 hrs by MTT assay; assay type: functional, cell-based; conditions: L1210, 48 h
Procedure, shortened: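 Cells grown in RPMI 1640 with 10% fetal calf serum, 2 mM L-glutamine, penicillin/streptomycin and 10 mM Hepes (pH 7.4), exposed 48 h to graded drug concentrations. Read-out by microculture tetrazolium assay. IC50 is the concentration lowering optical density by 50% relative to untreated controls.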

SMILES | Activity (L1210 [1]) | IC50 (L1210 [2]) [µg/mL]
O=C1C[C@@H](Cl)[C@@H]2O[C@H](c3ccccc3)[C@@H](O)[C@@H]2O1 | 35% | 3.7 (≈ 13.8 µM)
O=C1C=C[C@@H]2O[C@H](c3ccccc3)[C@@H](O)[C@@H]2O1 [ALTHOLACTONE] | 35% | 2.9 (≈ 12.5 µM)
CO[C@H]1[C@@H](O)[C@H](O)[C@@H](c2ccccc2)OC(=O)C[C@H]1OC | inactive | 5.2 (≈ 17.5 µM)
O=C1C=C[C@@H]2O[C@H](c3c([N+](=O)[O-])cccc3[N+](=O)[O-])[C@@H](O)[C@@H]2O1 | inactive | 5 (≈ 15.5 µM)
O=C1C=C[C@@H]2O[C@H](c3ccc([N+](=O)[O-])cc3)[C@@H](O)[C@@H]2O1 | 35% | 3.2 (≈ 11.5 µM)
